This is an account of results in PMC9673105 (Poultry Science, 2022).

The subject of experiment [1] is POMC. The experiment in a line: Hypothalamic POMC mRNA. As to conditions: chicken. The experiment is classed as in vivo. The essentials:
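3-wk-old male chicks, randomized into four groups (N ≥ 3), given test peptide intravenously at 10, 50 or 100 ng/g BW, or PBS as control. Hypothalami collected 6, 12 and 24 h post-injection. EvaGreen qRT-PCR with melting-curve and agarose-gel specificity checks. mRNA normalised to β-actin and expressed as fold of PBS group. One-way ANOVA with Dunnett's test.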

For experiment [2], the system named is human GALR2. As to conditions: ref Kim et al., 2014, Cohen et al., 2020; cited from earlier work.
Experiment [3] relates to human GALR3. To be noted: ref Kim et al., 2014, Cohen et al., 2020; cited from earlier work.
Experiment [4] concerns zebrafish GALR2a. As to conditions: ref Kim et al., 2014, Cohen et al., 2020; cited from earlier work.
The test system of experiment [5] is zebrafish GALR2b. To be noted: ref Kim et al., 2014, Cohen et al., 2020; cited from earlier work.
Experiment [6] relates to tilapia GALR2a. To be noted: ref Kim et al., 2014, Cohen et al., 2020; cited from earlier work.
Experiment [7] deals with tilapia GALR2b. As to conditions: ref Kim et al., 2014, Cohen et al., 2020; cited from earlier work.
Experiment [8] concerns Xenopus GALR2b. As to conditions: ref Kim et al., 2014, Cohen et al., 2020; cited from earlier work.
The subject of experiment [9] is Xenopus GALR3. As to conditions: ref Kim et al., 2014, Cohen et al., 2020; cited from earlier work.
Experiment [10] deals with GALR1. To be noted: ref Kim et al., 2014, cited from earlier work.
Experiment [11] has as its system mice. To be noted: cited from earlier work.
Experiment [12] concerns goldfish. As to conditions: injection, ref Wong et al., 2013; cited from earlier work.
In experiment [13] the test system is Siberian sturgeon. To be noted: ref Tian et al., 2020, cited from earlier work.
For experiment [14] the following is noted: cited from earlier work.
For experiment [15], the system named is GALR2. To be noted: mouse; ref Lin et al., 2015; cited from earlier work.
The test system of experiment [16] is luteinizing hormone (LH) release. To be noted: ewe; ref Lomet et al., 2020; cited from earlier work.
Experiment [17] has as its system hypothalamic neuropeptides. To be noted: goldfish; ref Wong et al., 2013; cited from earlier work.
Experiment [18] relates to hypothalamic neuropeptides. As to conditions: zebrafish; ref Zheng et al., 2017; cited from earlier work.
Experiment [19] relates to hypothalamic neuropeptides. As to conditions: mouse; ref Lv et al., 2020; cited from earlier work.
Experiment [20] concerns hypothalamic neuropeptides. To be noted: orange-spotted grouper; ref Li et al., 2016; cited from earlier work.

Like-named read-outs stand apart in the source and are kept apart here.

Take “SPX: Spexin, novel neuropeptide; mature peptide with 14 amino acid residues, of various species in cited literature”: the “POMC mRNA level (in words)” value in experiment [1] is on record as “failed to change the mRNA level of POMC”. For the same substance, the receptor activation entry in experiment [2], in [3], in [4], in experiment [5], in [6] and in experiment [7] was “could activate” each time. The receptor activation result in experiment [8] is listed as “could activate”; in experiment [9], “could activate”; in experiment [10] (GALR1, Cohen et al., 2020), “not GALR1”. Also, in experiment [10], the “activation of GALR1” value is reported as “incompetent in activating GALR1”. The feeding entry in [11] (intraperitoneal (IP) injection, ref Lv et al., 2020, Wong et al., 2021b) is reported as “feeding inhibition”; in experiment [13] (intraperitoneal (IP) injection), “feeding inhibition”. Further, the feed intake result in experiment [11] (peripheral, ref Lv et al., 2020) is “suppresses feed intake”. In addition, the feed consumption result in experiment [12] and in experiment [13] (injection) was “observably decreased” throughout. For the same substance, the body weight entry in experiment [14] (rodents with diet-induced obesity, ref Walewski et al., 2014) was “lose weight”; in experiment [14] (rodents, ref Kolodziejski et al., 2021), “weight loss”. Further, the “bowel movement via SPX-dependent GALR2 activation” value in [15] is listed as “could enhance bowel movement”. Besides, the “basal and KISS-induced luteinizing hormone (LH) release” value in experiment [16] is “does not impact”. Also, the POMC expression entry in [17], in experiment [18] and in experiment [20] was “could elevate POMC expression” each time. Further, in [19], the “POMC mRNA level” value was “failed to change the mRNA level of POMC”.
